# Key:
# Staphylococcus aureus [1] = test: Antibacterial activity against methicillin-resistant Staphylococcus aureus MRSA 433 by broth microdilution method; format: functional
# Staphylococcus aureus [2] = test: Antibacterial activity against Staphylococcus aureus ATCC 29213 by broth microdilution method; format: functional
# Staphylococcus aureus [3] = test: Antibacterial activity against methicillin-resistant Staphylococcus aureus MRSA F511 by broth microdilution method; format: functional
# Staphylococcus aureus [4] = test: Antibacterial activity against methicillin-resistant Staphylococcus aureus MRSA M923 by broth microdilution method; format: functional
# [5] = Antibacterial activity against Staphylococcus aureus Mu50 ATCC 700699 by broth microdilution method; format: functional, Staphylococcus aureus subsp. aureus Mu50
# HepG2 [6] = test: Cytotoxicity against human HepG2 cells at 25 to 100 ug/ml after 48 hrs by presto-blue staining-based assay; format: cell-based; conditions: hepg2, 48 h
# Procedure, shortened: (§1)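 HepG2 cells were grown in DMEM with 10% heat-inactivated FBS, 2 mM L-glutamine and penicillin/streptomycin. They were seeded at 40,000 cells/cm² on collagen-coated wells and treated two days later with enantiomers at 25–100 µg/ml (in DMSO) for 48 h. PrestoBlue resazurin was read after 1 h at 37 °C as absorbance at 570 nm against 600 nm. Data are mean ± SEM of 3 experiments in triplicate; Student's t test.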
# HepG2 [7] = test: Cytotoxicity against human HepG2 cells at 100 ug/ml after 48 hrs by presto-blue staining-based assay; format: cell-based; conditions: hepg2, 48 h; procedure, shortened: as §1
# HepG2 [8] = test: Cytotoxicity against human HepG2 cells at 50 to 100 ug/ml after 48 hrs by presto-blue staining-based assay; format: cell-based; conditions: hepg2, 48 h; procedure, shortened: as §1
# Staphylococcus aureus [9] = test: Antibacterial activity against linezolid-sensitive methicillin-resistant Staphylococcus aureus by broth microdilution method; format: functional
# HepG2 [10] = test: Cytotoxicity against human HepG2 cells at 25 ug/ml after 48 hrs by presto-blue staining-based assay; format: cell-based; conditions: hepg2, 48 h; procedure, shortened: as §1
# [11] = tested on: Staphylococcus epidermidis; test: Antibacterial activity against linezolid-resistant methicillin-resistant Staphylococcus epidermidis by broth microdilution method; format: functional
SMILES,MIC (Staphylococcus aureus [1]) [µg/mL],MIC (Staphylococcus aureus [2]) [µg/mL],MIC (Staphylococcus aureus [3]) [µg/mL],MIC (Staphylococcus aureus [4]) [µg/mL],MIC [5] [µg/mL],Activity (HepG2 [6]),Activity (HepG2 [7]) [%],Activity (HepG2 [8]),MIC (Staphylococcus aureus [9]) [µg/mL],Activity (HepG2 [10]),MIC [11] [µg/mL]
Cc1noc(-c2ccc(N3CC(Cn4ccnn4)OC3=O)cc2)n1 (racemic),12.5,25,12.5,25,3.12,–,–,–,–,–,–
Cc1noc(-c2ccc(N3CC(CNC(N)=S)OC3=O)cc2F)n1 (racemic),> 50,> 50,> 50,> 50,> 50,–,–,–,–,–,–
Cc1noc(-c2ccc(N3CC(CN=C=S)OC3=O)cc2)n1 (racemic),> 50,> 50,50,> 50,> 50,–,–,–,–,–,–
Cc1noc(-c2ccc(N3CC(CNC(N)=S)OC3=O)cc2)n1 (racemic),> 50,> 50,50,> 50,> 50,–,–,–,–,–,–
CNC(=S)NC[C@H]1CN(c2ccc(-c3nc(C)no3)c(F)c2)C(=O)O1,–,–,–,–,–,Toxic,–,–,–,–,–
CNC(=S)NCC1CN(c2ccc(-c3nc(C)no3)cc2)C(=O)O1 (racemic),3.12,6.25,6.25,6.25,1.6,–,–,–,–,–,–
C=C1CN(c2ccc(-c3nc(C)no3)cc2)C(=O)O1,> 50,> 50,> 50,> 50,> 50,–,–,–,–,–,–
CC(=O)NC[C@H]1CN(c2ccc(N3CCOCC3)c(F)c2)C(=O)O1 [LINEZOLID],–,–,3.12,3.12,–,–,20,–,–,–,–
CNC(=S)NC[C@@H]1CN(c2ccc(-c3nc(C)no3)c(F)c2)C(=O)O1,–,–,–,–,–,Toxic,–,–,–,–,–
CNC(=S)NCC1CN(c2ccc(-c3nc(C)no3)c(F)c2)C(=O)O1 (racemic),3.12,6.25,6.25,6.25,1.6,–,–,–,–,–,–
CNC(=S)NC[C@H]1CN(c2ccc(-c3nc(C)no3)cc2)C(=O)O1,–,–,–,–,–,–,–,Non-toxic,0.5,Toxic,8
Cc1noc(-c2ccc(N3CC(CN=C=S)OC3=O)cc2F)n1 (racemic),> 50,> 50,> 50,> 50,> 50,–,–,–,–,–,–
Cc1noc(-c2ccc(N3CC(Cn4ccnn4)OC3=O)cc2F)n1 (racemic),6.25,25,12.5,25,1.6,–,–,–,–,–,–
C=C1CN(c2ccc(-c3nc(C)no3)c(F)c2)C(=O)O1,> 50,> 50,> 50,> 50,> 50,–,–,–,–,–,–

# Source: ChEMBL document CHEMBL3351809, “New potent antibacterials against Gram-positive multiresistant pathogens: effects of side chain modification and chirality in linezolid-like 1,2,4-oxadiazoles” (Bioorg Med Chem, 2014)
